# Laboratory results as given in ChEMBL document CHEMBL3860034, “Development of Potent and Selective S. aureus Sortase A Inhibitors Based on Peptide Macrocycles” (ACS Med Chem Lett, 2016).
# The source made the active and inactive calls. The rule behind the calls is not given here. *1 amine or outer side, *2 acyl side, *3 side chain or, on linkers, in order; H or OH if unused. Where a SMILES comes first, the peptide text is derived from it. Bridges are numbered along the chain shown (N, C = ends). TBMB = c1c(C[*:1])cc(C[*:3])cc1C[*:2]
# Key:
# [1] = biological target: T1, Sortase A (Staphylococcus aureus, UniProt Q9S446); experiment: Inhibition of Staphylococcus aureus His6-biotinylated SrtA expressed in Escherichia coli XL1-blue using Dabcyl-LPETG-Edans as substrate assessed as residual activity by fluorescence assay
# T1 sequence (Q9S446 whole entry): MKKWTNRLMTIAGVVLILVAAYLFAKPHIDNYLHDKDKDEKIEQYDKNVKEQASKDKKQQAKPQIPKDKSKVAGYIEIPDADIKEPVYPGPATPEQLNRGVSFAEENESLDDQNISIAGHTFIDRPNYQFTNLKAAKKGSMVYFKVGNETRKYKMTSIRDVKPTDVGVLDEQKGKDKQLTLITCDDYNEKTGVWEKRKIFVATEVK
# Summary of the method: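 (His)6-SrtA26−206 from E. coli XL1-blue, purified by Ni affinity and gel filtration. Enzyme at 2.5 μM incubated with varied peptide concentrations (up to 300 μM). Residual activity measured with 20 μM Dabcyl-LPETG-Edans and 200 μM triglycine in 50 mM Tris-Cl pH 7.4, 150 mM NaCl, 5 mM CaCl2, 0.1% BSA, 37 °C. Fluorescence read at ex 350/em 480 nm. Ki from Supporting Information equations; at least three measurements.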
# [2] = biological target: T1, Sortase A; experiment: Binding affinity to Staphylococcus aureus His6-biotinylated SrtA expressed in Escherichia coli XL1-blue using fluorescein-tagged compound after 15 mins by fluorescence polarization
# Summary of the method: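 Serial dilutions of SrtA mixed with 200 nM fluorescein-labeled bicyclic peptide in 50 mM Tris-Cl pH 7.4, 150 mM NaCl, 5 mM CaCl2; 15 min at room temperature. Fluorescence polarization read at 485 nm excitation / 535 nm emission. Kd obtained by nonlinear regression of polarization against total SrtA concentration.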
# [3] = biological target: Urokinase-type plasminogen activator (Homo sapiens, UniProt P00749); experiment: Inhibition of human uPA using fluorogenic Z-Gly-Gly-Arg-AMC as substrate
# [4] = Inhibition of recombinant Staphylococcus aureus SrtA N24 deletion mutant by using abz-LPATG-dnp as substrate
# [5] = biological target: T2, Sortase A (Staphylococcus aureus) (UniProt Q9S446); experiment: (§1) Inhibition of SrtA-mediated incorporation of Fluo-GSLPETGGS substrate to cell wall of Staphylococcus aureus Newman after 24 hrs by fluorescence assay; details: Staphylococcus aureus subsp. aureus str. Newman
# T2 sequence (whole entry): T1 sequence (Q9S446 whole entry)
# [6] = biological target: T1, Sortase A; experiment: as §1; parameters: species or system Staphylococcus aureus subsp. aureus str. Newman
# [7] = tested on: Staphylococcus aureus; experiment: Induction of Fluo-GSLPETGGS substrate transfer to cell wall of SrtA knockout Staphylococcus aureus SKM12 at 1 mM after 24 hrs by fluorescence assay; assay type: functional
Compound,Ki [1],Kd [2],also measured
CC(C)C[C@@H]1NC(=O)[C@H](CCC(N)=O)NC(=O)[C@@H]2CCCN2C(=O)[C@@H](NC(=O)[C@H](C)N)CSCc2cc3cc(c2)CSC[C@H](NC(=O)[C@@H]2CCCN2C(=O)[C@@H]2CCCN2C1=O)C(=O)N[C@@H](CCCNC(=N)N)NC(=O)[C@H](C(C)C)NC(=O)[C@H](CO)C(=O)N[C@H](C(=O)NCC(N)=O)CSC3,4300 nM,8.8 µM,
CC(C)[C@@H]1NC(=O)[C@H](CCC(=O)O)NC(=O)[C@H](Cc2ccc(O)cc2)NC(=O)[C@H](CCCNC(=N)N)NC(=O)[C@@H](CO)NC(=O)[C@H](NC(=O)[C@H](C)N)CSCc2cc3cc(c2)CSC[C@@H](C(=O)NCC(N)=O)NC(=O)[C@@H](C)NC(=O)[C@H](CO)NC(=O)CNC(=O)[C@H](CCCNC(=N)N)NC(=O)CNC(=O)[C@H](CCCNC(=N)N)NC(=O)[C@H](CSC3)NC(=O)[C@H](CC(=O)O)NC1=O,,,Ki [3]: 53 nM
O=S(=O)(O)c1cccc(-c2nn3c(-c4ccncc4)nnc3s2)c1,,,IC50 [4]: 9.3 µM
CC(C)C[C@@H]1NC(=O)[C@H](CCC(N)=O)NC(=O)[C@@H]2CCCN2C(=O)[C@@H]2CSCc3cc(cc(c3)CSC[C@@H](C(=O)NCC(=O)O)NC(=O)[C@@H]3CCCN3C(=O)[C@@H]3CCCN3C1=O)CSC[C@H](NC(=O)[C@H](C)N)C(=O)N[C@@H](Cc1c[nH]cn1)C(=O)N[C@@H](CO)C(=O)N[C@@H](CCCNC(=N)N)C(=O)N2 (H-ACHSRCPQLPPCG-OH; linker 2-6-12 via TBMB),1100 nM,,inhibition [5]: Dose-dependent effect; IC50 [6]: 167 µM; Activity [7]: Active
CC(C)C[C@@H]1NC(=O)[C@H](CCC(N)=O)NC(=O)[C@@H]2CCCN2C(=O)[C@@H]2CSCc3cc(cc(c3)CSC[C@@H](C(=O)NCC(N)=O)NC(=O)[C@@H]3CCCN3C(=O)[C@@H]3CCCN3C1=O)CSC[C@H](NC(=O)[C@H](C)N)C(=O)N[C@@H]([C@@H](C)O)C(=O)N[C@@H](CCC(N)=O)C(=O)N[C@@H](CCCNC(=N)N)C(=O)N2 (H-ACTQRCPQLPPCG-NH2; linker 2-6-12 via TBMB),2400 nM,1.5 µM,
